{"source": "ChEMBL document CHEMBL4145575", "about": "“ent-Kaurane Diterpenoids with Neuroprotective Properties from Corn Silk ( Zea mays)” (2018)", "key": {"SH-SY5Y [1]": {"tested_on": "SH-SY5Y", "experiment": "Neuroprotective activity against H2O2-induced cell death in human SH-SY5Y cells assessed as increase in cell viability up to 100 uM", "format": "functional, cell-based", "how_it_was_run": "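SH-SY5Y cells were injured with H2O2, with test compounds up to 100 μM. Viability was read by MTT assay and compared with the H2O2 model group. Trolox served as positive control. Data were reported as means ± SEM.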"}, "SH-SY5Y [2]": {"tested_on": "SH-SY5Y", "experiment": "Neuroprotective activity against H2O2-induced cell death in human SH-SY5Y cells assessed as increase in cell viability at 100 uM relative to control", "format": "functional", "how_it_was_run": "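SH-SY5Y cells exposed to H2O2, with or without test compound; viability read by MTT assay and compared with the H2O2-only model group. Trolox served as positive control. Cell viability given as means ± SEM.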"}, "SH-SY5Y [3]": {"tested_on": "SH-SY5Y", "experiment": "Neuroprotective activity against H2O2-induced apoptosis in human SH-SY5Y cells assessed as early apoptotic cells at 50 uM pretreated for 1 hr followed by H2O2-stimulation after 4 hrs by Annexin-V-FITC/propidium iodide staining based flow cytometry (reference value: 6.4%)", "format": "functional"}, "SH-SY5Y [4]": {"tested_on": "SH-SY5Y", "experiment": "Neuroprotective activity against H2O2-induced apoptosis in human SH-SY5Y cells assessed as reduction in nuclear fragmentation at 25 to 100 uM after 4 hrs by Hoechst 33258 staining based fluorescence microscopic analysis", "format": "functional, cell-based", "how_it_was_run": "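SH-SY5Y cells were incubated with H2O2 (200 μM) for 4 h, with or without compound at 25, 50 or 100 μM. Nuclei were stained with the DNA dye Hoechst 33258. Chromatin condensation and fragmented nuclei were scored by fluorescence microscopy against untreated control and H2O2-only cells.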"}, "SH-SY5Y [5]": {"tested_on": "SH-SY5Y", "experiment": "Neuroprotective activity against H2O2-induced morphological changes in human SH-SY5Y cells assessed as reduction in cell shrinkage after 4 hrs by phase contrast microscopic analysis", "format": "functional, cell-based", "how_it_was_run": "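Cells were exposed to H2O2 (200 μM) for 4 h, in the presence or absence of compound at 25, 50 or 100 μM. Cell shrinkage and other morphology were viewed by phase contrast microscopy and compared with untreated control and H2O2-only cells.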"}, "SH-SY5Y [6]": {"tested_on": "SH-SY5Y", "experiment": "Neuroprotective activity against H2O2-induced apoptosis in human SH-SY5Y cells assessed as early apoptotic cells at 25 uM pretreated for 1 hr followed by H2O2-stimulation after 4 hrs by Annexin-V-FITC/propidium iodide staining based flow cytometry (reference value: 6.4%)", "format": "functional"}, "SH-SY5Y [7]": {"tested_on": "SH-SY5Y", "experiment": "Neuroprotective activity against H2O2-induced apoptosis in human SH-SY5Y cells assessed as necrotic cells at 25 uM pretreated for 1 hr followed by H2O2-stimulation after 4 hrs by Annexin-V-FITC/propidium iodide staining based flow cytometry (reference value: 2.63%)", "format": "functional"}, "SH-SY5Y [8]": {"tested_on": "SH-SY5Y", "experiment": "Neuroprotective activity against H2O2-induced apoptosis in human SH-SY5Y cells assessed as necrotic cells at 100 uM pretreated for 1 hr followed by H2O2-stimulation after 4 hrs by Annexin-V-FITC/propidium iodide staining based flow cytometry (reference value: 2.63%)", "format": "functional"}, "SH-SY5Y [9]": {"tested_on": "SH-SY5Y", "experiment": "Neuroprotective activity against H2O2-induced apoptosis in human SH-SY5Y cells assessed as viable cells at 100 uM pretreated for 1 hr followed by H2O2-stimulation after 4 hrs by Annexin-V-FITC/propidium iodide staining based flow cytometry (reference value: 76%)", "format": "functional", "settings": "read-out: Activity"}, "SH-SY5Y [10]": {"tested_on": "SH-SY5Y", "experiment": "Neuroprotective activity against H2O2-induced apoptosis in human SH-SY5Y cells assessed as viable cells at 50 uM pretreated for 1 hr followed by H2O2-stimulation after 4 hrs by Annexin-V-FITC/propidium iodide staining based flow cytometry (reference value: 76%)", "format": "functional", "settings": "read-out: Activity"}, "SH-SY5Y [11]": {"tested_on": "SH-SY5Y", "experiment": "Neuroprotective activity against H2O2-induced apoptosis in human SH-SY5Y cells assessed as late apoptotic cells at 100 uM pretreated for 1 hr followed by H2O2-stimulation after 4 hrs by Annexin-V-FITC/propidium iodide staining based flow cytometry (reference value: 15%)", "format": "functional"}, "SH-SY5Y [12]": {"tested_on": "SH-SY5Y", "experiment": "Neuroprotective activity against H2O2-induced apoptosis in human SH-SY5Y cells assessed as viable cells at 25 uM pretreated for 1 hr followed by H2O2-stimulation after 4 hrs by Annexin-V-FITC/propidium iodide staining based flow cytometry (reference value: 76%)", "format": "functional", "settings": "read-out: Activity"}, "SH-SY5Y [13]": {"tested_on": "SH-SY5Y", "experiment": "Neuroprotective activity against H2O2-induced apoptosis in human SH-SY5Y cells assessed as late apoptotic cells at 50 uM pretreated for 1 hr followed by H2O2-stimulation after 4 hrs by Annexin-V-FITC/propidium iodide staining based flow cytometry (reference value: 15%)", "format": "functional"}, "SH-SY5Y [14]": {"tested_on": "SH-SY5Y", "experiment": "Neuroprotective activity against H2O2-induced apoptosis in human SH-SY5Y cells assessed as early apoptotic cells at 100 uM pretreated for 1 hr followed by H2O2-stimulation after 4 hrs by Annexin-V-FITC/propidium iodide staining based flow cytometry (reference value: 6.4%)", "format": "functional"}, "SH-SY5Y [15]": {"tested_on": "SH-SY5Y", "experiment": "Neuroprotective activity against H2O2-induced apoptosis in human SH-SY5Y cells assessed as late apoptotic cells at 25 uM pretreated for 1 hr followed by H2O2-stimulation after 4 hrs by Annexin-V-FITC/propidium iodide staining based flow cytometry (reference value: 15%)", "format": "functional"}, "SH-SY5Y [16]": {"tested_on": "SH-SY5Y", "experiment": "Neuroprotective activity against H2O2-induced apoptosis in human SH-SY5Y cells assessed as necrotic cells at 50 uM pretreated for 1 hr followed by H2O2-stimulation after 4 hrs by Annexin-V-FITC/propidium iodide staining based flow cytometry (reference value: 2.63%)", "format": "functional"}}, "note": "Calls of active or inactive are those of the source. The rule behind the calls is not given here.", "data": [{"smiles": "C[C@@]12CCC[C@@](C)(C(=O)O)[C@H]1CC[C@]13C=C(C(=O)O)[C@H](CC[C@H]12)C3", "values": [{"measurement": "Activity", "setting": "SH-SY5Y [1]", "value": "inactive"}]}, {"smiles": "COC(=O)[C@]1(C)CC[C@H](O)[C@@]2(C)[C@@H]3CC[C@@H]4C[C@]3(C=C4C(=O)O)CC[C@@H]21", "values": [{"measurement": "Activity", "setting": "SH-SY5Y [1]", "value": "inactive"}]}, {"smiles": "C[C@@]12C[C@H](O)C[C@@](C)(C=O)[C@H]1CC[C@]13C=C(C(=O)O)[C@H](CC[C@H]12)C3", "values": [{"measurement": "Activity", "setting": "SH-SY5Y [1]", "value": "inactive"}]}, {"smiles": "CC1(C)[C@H](O)[C@@H](O)C[C@]2(C)[C@@H]1CC[C@]13C=C(C(=O)O)[C@H](CC[C@H]12)C3", "values": [{"measurement": "Activity", "setting": "SH-SY5Y [2]", "value": ">10", "unit": "%"}]}, {"smiles": "C[C@@]1(O)[C@H](O)CC[C@@]2(C)[C@@H]3CC[C@@H]4C[C@]3(C=C4C(=O)O)CC[C@H]12", "values": [{"measurement": "Activity", "setting": "SH-SY5Y [1]", "value": "inactive"}]}, {"smiles": "C[C@@]12CCC[C@@](C)(C=O)[C@H]1CC[C@@]13C=C(C(=O)O)[C@@H](C1)[C@@H](O)C[C@H]32", "values": [{"measurement": "Activity", "setting": "SH-SY5Y [2]", "value": ">10", "unit": "%"}]}, {"smiles": "C[C@@]1(O)[C@H](O)CC[C@@]2(C)[C@@H]3CC[C@@H]4C[C@@]3(CC[C@H]12)C[C@@H]4C(=O)O", "values": [{"measurement": "Activity", "setting": "SH-SY5Y [2]", "value": ">10", "unit": "%"}]}, {"smiles": "C[C@@]1(CO)C[C@@H](O)C[C@]2(C)[C@@H]1CC[C@]13C=C(C(=O)O)[C@H](CC[C@H]12)C3", "values": [{"measurement": "Activity", "setting": "SH-SY5Y [1]", "value": "inactive"}]}, {"smiles": "COC(=O)[C@]1(C)C[C@@H](O)C[C@@]2(C)[C@@H]3CC[C@@H]4C[C@]3(C=C4C(=O)O)CC[C@@H]21", "values": [{"measurement": "Activity", "setting": "SH-SY5Y [1]", "value": "inactive"}]}, {"smiles": "C[C@@]1(CO)CC(=O)C[C@]2(C)[C@@H]1CC[C@@]13C[C@@H](CC[C@H]12)[C@@H](C(=O)O)C3", "values": [{"measurement": "Activity", "setting": "SH-SY5Y [2]", "value": ">10", "unit": "%"}]}, {"smiles": "C[C@@]12CCC[C@@](C)(O)[C@H]1CC[C@]13C=C(C(=O)O)[C@H](CC[C@H]12)C3", "values": [{"measurement": "Activity", "setting": "SH-SY5Y [3]", "value": 3.93, "unit": "%"}, {"measurement": "Activity", "setting": "SH-SY5Y [4]", "value": "Active"}, {"measurement": "Activity", "setting": "SH-SY5Y [5]", "value": "Dose-dependent effect"}, {"measurement": "Activity", "setting": "SH-SY5Y [6]", "value": 3.23, "unit": "%"}, {"measurement": "Activity", "setting": "SH-SY5Y [7]", "value": 1.29, "unit": "%"}, {"measurement": "Activity", "setting": "SH-SY5Y [8]", "value": 1.44, "unit": "%"}, {"measurement": "viability at 100 µM", "setting": "SH-SY5Y [9]", "value": 90, "unit": "%"}, {"measurement": "viability at 50 µM", "setting": "SH-SY5Y [10]", "value": 90, "unit": "%"}, {"measurement": "Activity", "setting": "SH-SY5Y [11]", "value": 5.94, "unit": "%"}, {"measurement": "viability at 25 µM", "setting": "SH-SY5Y [12]", "value": 86.2, "unit": "%"}, {"measurement": "Activity", "setting": "SH-SY5Y [13]", "value": 5.34, "unit": "%"}, {"measurement": "Activity", "setting": "SH-SY5Y [14]", "value": 2.58, "unit": "%"}, {"measurement": "Activity", "setting": "SH-SY5Y [15]", "value": 9.28, "unit": "%"}, {"measurement": "Activity", "setting": "SH-SY5Y [2]", "value": ">10", "unit": "%"}, {"measurement": "Activity", "setting": "SH-SY5Y [16]", "value": 0.727, "unit": "%"}]}, {"smiles": "C[C@@]12C[C@H](O)C[C@@](C)(C(=O)O)[C@H]1CC[C@@]13C[C@@H](CC[C@H]12)[C@@H](C(=O)O)C3", "values": [{"measurement": "Activity", "setting": "SH-SY5Y [1]", "value": "inactive"}]}, {"smiles": "COC(=O)[C@]1(C)C[C@@H](O)C[C@@]2(C)[C@@H]3CC[C@@H]4C[C@@]3(CC[C@@H]21)C[C@@H]4C(=O)O", "values": [{"measurement": "Activity", "setting": "SH-SY5Y [1]", "value": "inactive"}]}, {"smiles": "C[C@@]1(CO)C[C@@H](O)C[C@]2(C)[C@@H]1CC[C@@]13C[C@@H](CC[C@H]12)[C@@H](C(=O)O)C3", "values": [{"measurement": "Activity", "setting": "SH-SY5Y [1]", "value": "inactive"}]}, {"smiles": "C[C@@]12CCC[C@@](C)(C(=O)O)[C@H]1CC[C@@]13C[C@@H](CC[C@H]12)[C@](O)(CO)C3", "values": [{"measurement": "Activity", "setting": "SH-SY5Y [1]", "value": "inactive"}]}]}
